From ChEMBL document CHEMBL5705890, “Antitumor activity of an allosteric inhibitor of centromere-associated protein-E” (Proc Natl Acad Sci U S A, 2010)

Columns and labels:
[1] = biological target: Centromere-associated protein E (Homo sapiens, UniProt Q02224); assay: Binding affinity to wild-type human CENP-E assessed as inhibition constant
How it was run: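 CENP-E motor domain (residues 2–340, C-terminal 6-his, from E. coli BL21(DE3)) run in MT-stimulated ATPase with 500 μM ATP, 5 μM paclitaxel-stabilized MT, 1 nM enzyme in PEM25 buffer, pH 6.8. Apparent Ki taken from the concentration-response curves with explicit correction for enzyme concentration.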

[2] = Anticancer activity against human BC1 cells assessed as cell growth inhibition measured after 72 hrs by DAPI staining based analysis; assay type: functional
How it was run: (§1)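 Cells were seeded and, after 24 h, DNA content was read as T0. Cells were then exposed to varying drug concentrations for a further 72 h (T72). Fixed cells were DAPI-stained and DNA content measured by automated imaging. T72 values were normalized to T0. GI50 is the concentration giving 50% growth inhibition between T0 and Ymax, obtained by curve fitting.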

BE(2)-C = assay: Anticancer activity against human BE2C cells assessed as cell growth inhibition measured after 72 hrs by DAPI staining based analysis; assay type: functional; how it was run: as §1
[3] = Anticancer activity against human COLO-704 cells assessed as cell growth inhibition measured after 72 hrs by DAPI staining based analysis; assay type: functional
How it was run: (§2)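 Cells seeded, DAPI-stained DNA content of fixed cells read by imaging 24 h after seeding (T0), and again after a further 72 h exposure to a range of drug concentrations (T72). T72 values were normalized to T0. Curve fits gave the concentration producing 50% growth inhibition relative to T0 and Ymax (GI50).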

CRO-AP2 [4] = assay: Anticancer activity against human CRO-AP2 cells assessed as cell growth inhibition measured after 72 hrs by DAPI staining based analysis; assay type: functional; how it was run: as §2
DU-4475 = assay: Anticancer activity against human DU-4475 cells assessed as cell growth inhibition measured after 72 hrs by DAPI staining based analysis; assay type: functional; how it was run: as §2
HEC-1-A = assay: Anticancer activity against human HEC-1-A cells assessed as cell growth inhibition measured after 72 hrs by DAPI staining based analysis; assay type: functional
HT-1080 = assay: Anticancer activity against human HT-1080 cells assessed as cell growth inhibition measured after 72 hrs by DAPI staining based analysis; assay type: functional
HT-29 [5] = assay: Anticancer activity against human HT-29 cells assessed as cell growth inhibition measured after 72 hrs by DAPI staining based analysis; assay type: functional
MCF-10A = assay: Anticancer activity against human MCF-10A cells assessed as cell growth inhibition measured after 72 hrs by DAPI staining based analysis; assay type: functional
NCI-H157 [6] = assay: Anticancer activity against human NCI-H157 cells assessed as cell growth inhibition measured after 72 hrs by DAPI staining based analysis; assay type: functional
NCI-H2170 = assay: Anticancer activity against human NCI-H2170 cells assessed as cell growth inhibition measured after 72 hrs by DAPI staining based analysis; assay type: functional
Raji = assay: Anticancer activity against human Raji cells assessed as cell growth inhibition measured after 72 hrs by DAPI staining based analysis; assay type: functional
[7] = Anticancer activity against human RDES cells assessed as cell growth inhibition measured after 72 hrs by DAPI staining based analysis; assay type: functional; details: RD-ES
RL = assay: Anticancer activity against human RL cells assessed as cell growth inhibition measured after 72 hrs by DAPI staining based analysis; assay type: functional
SW1783 = assay: Anticancer activity against human SW1783 cells assessed as cell growth inhibition measured after 72 hrs by DAPI staining based analysis; assay type: functional
U-251 = assay: Anticancer activity against human U-251 cells assessed as cell growth inhibition measured after 72 hrs by DAPI staining based analysis; assay type: functional
[8] = Anticancer activity against human A7 cells assessed as cell doubling measured for 72 hrs by DAPI staining based analysis; assay type: functional
AGS = assay: Anticancer activity against human AGS cells assessed as cell doubling measured for 72 hrs by DAPI staining based analysis; assay type: functional
[9] = Anticancer activity against human BM-1604 cells assessed as cell doubling measured for 72 hrs by DAPI staining based analysis; assay type: functional
C3A = assay: Anticancer activity against human C3A cells assessed as cell doubling measured for 72 hrs by DAPI staining based analysis; assay type: functional
CAL-54 = assay: Anticancer activity against human CAL-54 cells assessed as cell doubling measured for 72 hrs by DAPI staining based analysis; assay type: functional
CHL-1 = assay: Anticancer activity against human CHL-1 cells assessed as cell doubling measured for 72 hrs by DAPI staining based analysis; assay type: functional
CRO-AP2 [10] = assay: Anticancer activity against human CRO-AP2 cells assessed as cell doubling measured for 72 hrs by DAPI staining based analysis; assay type: functional
D283 Med = assay: Anticancer activity against human D283 Med cells assessed as cell doubling measured for 72 hrs by DAPI staining based analysis; assay type: functional
EFM-19 = assay: Anticancer activity against human EFM-19 cells assessed as cell doubling measured for 72 hrs by DAPI staining based analysis; assay type: functional
FaDu = assay: Anticancer activity against human FaDu cells assessed as cell doubling measured for 72 hrs by DAPI staining based analysis; assay type: functional
HCC1143 = assay: Anticancer activity against human HCC1143 cells assessed as cell doubling measured for 72 hrs by DAPI staining based analysis; assay type: functional
HOS = assay: Anticancer activity against human HOS cells assessed as cell doubling measured for 72 hrs by DAPI staining based analysis; assay type: functional
[11] = Anticancer activity against human KHOS-240S cells assessed as cell doubling measured for 72 hrs by DAPI staining based analysis; assay type: functional
MDA-MB-435 = assay: Anticancer activity against human MDA-MB-435 cells assessed as cell doubling measured for 72 hrs by DAPI staining based analysis; assay type: functional
MES-SA = assay: Anticancer activity against human MES-SA cells assessed as cell doubling measured for 72 hrs by DAPI staining based analysis; assay type: functional
NCI-H157 [12] = assay: Anticancer activity against human NCI-H157 cells assessed as cell doubling measured for 72 hrs by DAPI staining based analysis; assay type: functional
NCI-H23 = assay: Anticancer activity against human NCI-H23 cells assessed as cell doubling measured for 72 hrs by DAPI staining based analysis; assay type: functional
NCI-H292 = assay: Anticancer activity against human NCI-H292 cells assessed as cell doubling measured for 72 hrs by DAPI staining based analysis; assay type: functional
SK-N-DZ = assay: Anticancer activity against human SK-N-DZ cells assessed as cell doubling measured for 72 hrs by DAPI staining based analysis; assay type: functional
SNB-75 = assay: Anticancer activity against human SNB-75 cells assessed as cell doubling measured for 72 hrs by DAPI staining based analysis; assay type: functional
UMUC3 = assay: Anticancer activity against human UM-UC-3 cells assessed as cell doubling measured for 72 hrs by DAPI staining based analysis; assay type: functional
NCI-H460 = assay: Antitumor activity against human NCI-H460 cells in xenograft model assessed as difference between median time to endpoint time of treated versus control group at 125 mg/kg; assay type: functional
HT-29 [13] = assay: Antitumor activity against human HT-29 cells in xenograft model assessed as tumor growth delay at 125 mg/kg relative to control; assay type: functional
MCF7 = assay: Antitumor activity against human MCF7 cells in xenograft model assessed as tumor growth delay at 62.5 mg/kg relative to control; assay type: functional

Centromere-associated protein E, sequence (Q02224 whole entry, the tested form may be a part): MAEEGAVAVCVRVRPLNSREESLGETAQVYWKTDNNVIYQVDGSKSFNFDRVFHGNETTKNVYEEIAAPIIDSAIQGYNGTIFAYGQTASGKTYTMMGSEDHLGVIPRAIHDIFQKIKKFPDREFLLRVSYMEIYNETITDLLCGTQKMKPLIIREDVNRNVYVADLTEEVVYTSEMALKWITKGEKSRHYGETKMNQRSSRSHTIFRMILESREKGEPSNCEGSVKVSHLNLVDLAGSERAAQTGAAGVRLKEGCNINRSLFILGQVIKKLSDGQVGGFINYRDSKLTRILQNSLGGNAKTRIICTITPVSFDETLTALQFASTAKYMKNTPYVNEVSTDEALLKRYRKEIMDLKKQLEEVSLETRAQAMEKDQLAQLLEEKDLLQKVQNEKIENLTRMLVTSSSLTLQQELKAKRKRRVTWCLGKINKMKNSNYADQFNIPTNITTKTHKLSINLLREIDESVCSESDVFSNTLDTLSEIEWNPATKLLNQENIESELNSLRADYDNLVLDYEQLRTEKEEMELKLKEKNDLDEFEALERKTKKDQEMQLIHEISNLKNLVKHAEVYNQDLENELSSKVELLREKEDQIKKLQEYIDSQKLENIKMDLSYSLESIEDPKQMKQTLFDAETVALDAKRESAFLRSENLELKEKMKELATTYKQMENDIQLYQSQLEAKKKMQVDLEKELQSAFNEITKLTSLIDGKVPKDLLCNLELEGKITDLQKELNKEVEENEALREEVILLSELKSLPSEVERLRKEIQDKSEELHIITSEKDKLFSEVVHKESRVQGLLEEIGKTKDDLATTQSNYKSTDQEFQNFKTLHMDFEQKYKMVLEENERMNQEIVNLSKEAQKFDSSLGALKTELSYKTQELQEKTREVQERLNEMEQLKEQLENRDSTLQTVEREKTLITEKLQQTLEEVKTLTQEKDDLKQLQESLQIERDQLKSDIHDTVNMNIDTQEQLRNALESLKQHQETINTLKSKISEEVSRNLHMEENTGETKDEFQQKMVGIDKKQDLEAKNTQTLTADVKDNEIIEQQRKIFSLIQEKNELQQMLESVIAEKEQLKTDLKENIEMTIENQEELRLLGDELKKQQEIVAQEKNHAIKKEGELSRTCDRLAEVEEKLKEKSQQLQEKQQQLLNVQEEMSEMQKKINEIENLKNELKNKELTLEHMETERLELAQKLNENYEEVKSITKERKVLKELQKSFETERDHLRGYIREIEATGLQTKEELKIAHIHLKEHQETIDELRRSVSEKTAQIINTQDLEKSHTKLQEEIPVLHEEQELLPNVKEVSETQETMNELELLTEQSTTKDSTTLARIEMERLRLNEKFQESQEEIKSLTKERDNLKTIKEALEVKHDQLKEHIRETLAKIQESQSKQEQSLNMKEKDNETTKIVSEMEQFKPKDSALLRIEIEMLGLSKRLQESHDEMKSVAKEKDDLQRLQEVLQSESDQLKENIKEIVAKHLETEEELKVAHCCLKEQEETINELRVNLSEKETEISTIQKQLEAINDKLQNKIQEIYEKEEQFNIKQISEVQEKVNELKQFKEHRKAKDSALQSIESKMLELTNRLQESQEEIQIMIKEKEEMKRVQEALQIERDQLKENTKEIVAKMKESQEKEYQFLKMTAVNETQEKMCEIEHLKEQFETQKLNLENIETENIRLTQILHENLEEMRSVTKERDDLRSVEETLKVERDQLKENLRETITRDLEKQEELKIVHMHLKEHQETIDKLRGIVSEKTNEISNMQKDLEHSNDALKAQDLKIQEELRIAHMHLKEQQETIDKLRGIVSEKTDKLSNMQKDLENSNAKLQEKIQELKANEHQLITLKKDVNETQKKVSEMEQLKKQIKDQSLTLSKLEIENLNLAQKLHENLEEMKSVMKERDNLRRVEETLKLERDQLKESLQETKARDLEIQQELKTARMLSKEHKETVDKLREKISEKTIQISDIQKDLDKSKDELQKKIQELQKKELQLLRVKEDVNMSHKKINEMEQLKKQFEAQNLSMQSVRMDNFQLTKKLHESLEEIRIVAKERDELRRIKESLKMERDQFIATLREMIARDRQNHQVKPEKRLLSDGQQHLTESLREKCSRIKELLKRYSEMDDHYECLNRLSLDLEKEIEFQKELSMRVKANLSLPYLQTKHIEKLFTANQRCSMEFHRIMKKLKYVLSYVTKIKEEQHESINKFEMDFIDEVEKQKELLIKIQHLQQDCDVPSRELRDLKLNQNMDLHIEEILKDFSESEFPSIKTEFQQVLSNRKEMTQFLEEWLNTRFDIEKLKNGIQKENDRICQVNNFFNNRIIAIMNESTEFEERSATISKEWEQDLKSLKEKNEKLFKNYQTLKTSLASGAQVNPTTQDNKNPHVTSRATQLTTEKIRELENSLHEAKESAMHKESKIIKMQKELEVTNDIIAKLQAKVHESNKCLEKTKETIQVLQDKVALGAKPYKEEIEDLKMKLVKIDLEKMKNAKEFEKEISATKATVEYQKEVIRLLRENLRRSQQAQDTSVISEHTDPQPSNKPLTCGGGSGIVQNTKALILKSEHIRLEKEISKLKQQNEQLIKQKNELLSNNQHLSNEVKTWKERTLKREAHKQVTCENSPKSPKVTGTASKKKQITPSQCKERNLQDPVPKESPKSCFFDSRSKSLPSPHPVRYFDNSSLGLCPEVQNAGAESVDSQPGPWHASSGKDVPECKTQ

**Q.** Which results are given for `CC(C)Oc1ccc(C(=O)N[C@H](CNC(=O)CN(C)C)Cc2ccc(-c3cn4cccc([C@H](C)O)c4n3)cc2)cc1Cl` [GSK-923295A]?
**A.** Ki [1]: 3.2 nM; GI50 [2]: 83 nM; GI50 (BE(2)-C): 93 nM; GI50 [3]: 69 nM; GI50 (CRO-AP2 [4]): 51 nM; GI50 (DU-4475): 147 nM; GI50 (HEC-1-A): 50 nM; GI50 (HT-1080): 24 nM; GI50 (HT-29 [5]): 14 nM; GI50 (MCF-10A): 16 nM; GI50 (NCI-H157 [6]): 37 nM; GI50 (NCI-H2170): 25 nM; GI50 (Raji): 41 nM; GI50 [7]: 63 nM; GI50 (RL): 37 nM; GI50 (SW1783): 34 nM; GI50 (U-251): 26 nM; Activity [8]: 2.17; Activity (AGS): 2.95; Activity [9]: 2.38; Activity (C3A): 2.23; Activity (CAL-54): 1.05; Activity (CHL-1): 3.27; Activity (CRO-AP2 [10]): 2.92; Activity (D283 Med): 1.27; Activity (EFM-19): 1.43; Activity (FaDu): 2.61; Activity (HCC1143): 1.89; Activity (HOS): 3.65; Activity [11]: 2.44; Activity (MDA-MB-435): 2.96; Activity (MES-SA): 3.22; Activity (NCI-H157 [12]): 2.6; Activity (NCI-H23): 2.04; Activity (NCI-H292): 2.2; Activity (SK-N-DZ): 1.81; Activity (SNB-75): 1.37; Activity (UMUC3): 2.44; Time (NCI-H460): 37.2 days; Activity (HT-29 [13]): 39%; Activity (MCF7): 20%
